Calls of active or inactive are those of the source. The calls are words filed in the database; no cut-off is given here.
Experiments:
[1] = Cytotoxicity against human M059K ATCC CRL2365 cells by MTT assay; format: functional, cell-based
[2] = Cytotoxicity against human MCF10A cells by MTT assay; format: cell-based; conditions: MCF-10A
[3] = Inhibition of Electron transport protein complex 1 in bovine heart submitochondrial particles assessed as NADH oxidase activity by spectrophotometric analysis; set-up: species or system Bos taurus
How it was run: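 Beef-heart inverted SMP (stored at −80 °C in 0.25 M sucrose, 10 mM Tris-HCl pH 7.4) diluted to 0.5 mg/mL and NADH-activated. Inhibitor pre-equilibrated with SMP 5 min in 50 mM Hepes pH 7.5, 5 mM MgCl2. NADH started the reaction. Initial linear rates were read at 340 nm, 30 °C, with DMSO ≤2%. IC50 is half-maximal inhibition of control; mean ± SD, three independent experiments.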

[4] = tested on: A549; experiment: Cytotoxicity against human A549 cells by MTT assay; format: functional, cell-based
[5] = Cytotoxicity against mouse 3LL cells by MTT assay; format: functional, cell-based
[6] = tested on: MCF7; experiment: Cytotoxicity against human MCF7 cells by MTT assay; format: functional, cell-based
[7] = Inhibition of Electron transport protein complex 1 in bovine heart submitochondrial particles assessed as NADH ubiquinone oxidoreductase oxidase activity by spectrophotometric analysis in presence of exogenous ubiquinone 1; set-up: species or system Bos taurus
How it was run: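 Activated beef-heart inverted SMP were pre-equilibrated with inhibitor 5 min, then NADH was added at 30 °C. Medium: 0.25 M sucrose, 1 mM MgCl2, 2 mM KCN, antimycin A, ubiquinone Q1, 50 mM phosphate pH 7.4. Rate was followed at 340 nm, DMSO ≤2%. IC50 is half-maximal inhibition of control; mean ± SD of three independent experiments.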

[8] = tested on: MCF7; experiment: Induction of shift to glycolysis in human MCF7 cells assessed as lactate production at 6.6 uM after 3 hrs; format: functional
[9] = tested on: M059J; experiment: Cytotoxicity against human M059J ATCC CRL2366 cells by MTT assay; format: functional, cell-based
[10] = tested on: MCF7; experiment: Induction of shift to glycolysis in human MCF7 cells assessed as lactate production at 18.2 uM after 3 hrs; format: functional
[11] = tested on: MCF7; experiment: Induction of shift to glycolysis in human MCF7 cells assessed as lactate production at < 0.15 uM after 3 hrs; format: functional
[12] = tested on: MCF7; experiment: Induction of shift to glycolysis in human MCF7 cells assessed as lactate production at 0.44 uM after 3 hrs; format: functional
[13] = species: Bos taurus; experiment: Inhibition of Electron transport protein complex 1 in bovine heart submitochondrial particles assessed as residual NADH oxidase activity at 1 uM by spectrophotometric analysis
[14] = species: Bos taurus; experiment: Inhibition of Electron transport protein complex 1 in bovine heart submitochondrial particles assessed as residual NADH ubiquinone oxidoreductase oxidase activity at 1 uM by spectrophotometric analysis in presence of exogenous ubiquinone 1
[15] = Cytotoxicity against human MCF10A cells by SRB assay; format: cell-based; conditions: mcf-10a
[16] = tested on: ATCC CRL2365; experiment: Cytotoxicity against human M059K ATCC CRL2365 cells by SRB assay; format: functional, cell-based
[17] = tested on: MCF7; experiment: Induction of shift to glycolysis in human MCF7 cells assessed as lactate production at 0.38 uM after 3 hrs; format: functional
[18] = tested on: A549; experiment: Cytotoxicity against human A549 cells by SRB assay; format: functional, cell-based
[19] = tested on: MCF7; experiment: Cytotoxicity against human MCF7 cells by SRB assay; format: functional, cell-based
[20] = tested on: M059J; experiment: Cytotoxicity against human M059J ATCC CRL2366 cells by SRB assay; format: functional, cell-based
[21] = tested on: 3LL; experiment: Cytotoxicity against mouse 3LL cells by SRB assay; format: functional, cell-based

Row | Compound | IC50 [1] [µM] | IC50 [2] [µM] | IC50 [3] [µM] | IC50 [4] [µM] | IC50 [5] [µM] | IC50 [6] [µM] | IC50 [7] [µM] | IC50 [9] [µM] | Activity [13] [%] | Activity [14] [%] | further results
1 | CCCCCCCCCC[C@@H](O)[C@H]1CC[C@H]([C@H]2CC[C@H]([C@H](O)CCCCCCCCCC)O2)O1 [dleta-lac-Acetogenin] | > 20 | > 20 | 0.0123 | > 20 | 0.99 | > 20 | 10.4 | > 20 | – | – | Activity [8]: 616 µM
2 | CCCCc1ccc(OCCCCC[C@@H](O)[C@H]2CC[C@H]([C@H]3CC[C@H]([C@H](O)CCCCCOc4ccc(CCCC)cc4)O3)O2)cc1 | > 16 | > 16 | 0.0196 | > 16 | 0.64 | > 16 | > 15 | > 16 | – | – | Activity [10]: 572 µM
3 | CCCCCC[C@H]1C(=O)O[C@H](C)[C@H](NC(=O)c2cccc(NC=O)c2O)C(=O)O[C@@H](C)[C@@H]1OC(=O)CC(C)C [ANTIMYCIN A] | – | – | – | – | – | – | – | – | – | – | Activity [11]: 1520 µM
4 | CCCCc1ccc(OCCC#CC[C@@H](O)[C@H]2CC[C@H]([C@H]3CC[C@H]([C@H](O)CC#CCCOc4ccc(CCCC)cc4)O3)O2)cc1 | 14.6 | > 16 | 0.0388 | > 16 | 0.48 | > 16 | 1.7 | > 16 | 18 | 25 | Activity [12]: 1280 µM
5 | CCCCCCCC#CC[C@@H](O)[C@H]1CC[C@H]([C@H]2CC[C@H]([C@H](O)CC#CCCCCCCC)O2)O1 | 20.3 | 2 | 0.0301 | 13.2 | 5.2 | 7.6 | 0.048 | > 20.9 | 12 | 18 | Activity [15]: Active; Activity [16]: Active; Activity [17]: 1080 µM; Activity [18]: Active; Activity [19]: Active; Activity [20]: Active; Activity [21]: Active

Source: ChEMBL document CHEMBL1154507, “Synthesis and characterization of Deltalac-acetogenins that potently inhibit mitochondrial complex I” (Bioorg Med Chem, 2009)
